Assay results of several laboratories.

SMILES	system	conditions	endpoint	value
CC(C)[C@@H](CS(=O)(=O)C(C)C)N1C(=O)[C@@](C)(CC(=O)O)C[C@H](c2cccc(Cl)c2)[C@H]1c1ccc(Cl)cc1	FVB mouse, brain	intravenous, 20 mg/kg, single dose	AUC(0-inf)	172 ng·h/mL
COc1cccc2c(N3CCC(CCP(=O)(O)O)CC3)ncnc12	female C57BL/6 mouse, brain	subcutaneous, 50 mg/kg	AUC(0-inf)	751 ng·h/mL
OCc1ccc(-c2nn(Cc3ccccc3)c3ccccc23)o1	male CD-1 mouse, plasma	oral, 10 mg/kg	AUC(0-t)	218 ng·h/mL
Cc1nc2ccc(OCc3ccc(C(F)(F)F)cc3)cc2[nH]1	male BALB/c mouse, plasma	oral, 10 mg/kg	AUC(0-inf)	13200 ng·h/mL
O=C1CCC(N2Cc3cc(C4CCN(Cc5ccccc5)CC4)ccc3C2=O)C(=O)N1 (stereo not shown)	male CD-1 mouse, plasma	intravenous, 1 mg/kg	AUC(0-inf)	355 ng·h/mL
CN(C)C(=O)c1cc2cnc(Nc3ccc(-c4ccc5c(=O)cc(N6CCOCC6)oc5c4)cc3)nc2n1C1CCCC1	BALB/c mouse, plasma	oral, 20 mg/kg	AUC(0-inf)	2890 ng·h/mL
NCc1ccc(-c2nn(Cc3ccncc3)c3ccccc23)o1	male CD-1 mouse, plasma	intraperitoneal, 30 mg/kg	AUC(0-t)	5240 ng·h/mL
NCc1cc2c(cc1F)C(=O)N(C1CCC(=O)NC1=O)C2 (stereo not shown)	male CD-1 mouse, plasma	oral, 10 mg/kg	AUC(0-inf)	262 ng·h/mL
OCc1nc2ccc(NCc3ccc(C(F)(F)F)cc3)cc2[nH]1	male BALB/c mouse, plasma	oral, 10 mg/kg	AUC(0-inf)	2730 ng·h/mL
COCC(=O)N1CCc2[nH]c3c(Cl)c(Cl)ccc3c2[C@@H]1C	C57BL/6 mouse, blood	intravenous, 1 mg/kg	AUC(0-inf)	3.28 µM·h
O=C1CCC(N2Cc3cc(CO)c(F)cc3C2=O)C(=O)N1 (stereo not shown)	male CD-1 mouse, plasma	intravenous, 1 mg/kg	AUC(0-inf)	316 ng·h/mL
CCn1c(=O)c(-c2cc(NC(=O)Nc3ccccc3)c(F)cc2Br)cc2cnc(NC)cc21	male mouse, plasma	oral, 15 mg/kg, single dose	AUC	2310 ng·h/mL
CCOC(=O)c1c(NC(=O)CNC(C)C)sc2c1CCCCC2	male mouse, plasma	intraperitoneal, 5 mg/kg, single dose	AUC(0-inf)	311 ng·h/mL
